# Data taken from article PMC5624728 (Journal of pharmaceutical innovation, 2017).
# “And” between values parts separate entries of the source, which are not always exact repeats. Equal values may be shown once. Read-outs that look alike come from different tables or passages of the source.
# Tests used:
# HIV-1 RT = settings: tight-binding inhibitor; cited from earlier work
# [1] = system: J774A.1 mouse macrophage cells; settings: J774A.1, 24 h exposure, MTT
# [2] = Solubility of CSIC in acetonitrile, water and water/acetonitrile; assay type: physicochemical; settings: room temperature, 5 days
# [3] = pH stability of CSIC in solution; assay type: physicochemical
# HIV-1 = settings: antiviral EC50; cited from earlier work
# [4] = CSIC solubility in cosolvent matrixes; assay type: physicochemical
# [5] = system: HEC-1A human endometrial epithelial cells; settings: 24 h exposure, MTT
# Oxidation stability = assay type: physicochemical; settings: 3% H2O2, room temperature, up to 10 days
# How it was run: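 Test compound dissolved at 100 μg/mL final in 40% (v/v) aqueous acetonitrile containing 3% H2O2. Kept at room temperature. Aliquots taken at set intervals up to 10 days. Drug content quantified by HPLC (flow 1.4 mL/min). Results given as mean ± standard deviation.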
# Photolysis stability = assay type: physicochemical
# How it was run: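 Half of each group was foil-wrapped as the dark control. All were held at 30 °C/65% RH under fluorescent light (2 × 20 watts) for 12 days. Aliquots at set times were assayed by HPLC. Light versus dark was compared by a repeated-measures mixed model with pairwise comparisons.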
# [6] = 25 °C/60% RH and 65 °C, at least 10 days, 40% acetonitrile
# [7] = system: NNRTI resistance mutation K103N; settings: compared to other NNRTIs; cited from earlier work
structure (smiles),measurement,setting,value
"NC(=O)c1[nH]c2ccc(Cl)cc2c1S(=O)(=O)c1ccccc1 [CSIC, 5-chloro-3-[phenylsulfonyl] indole-2-carboxamide]",binding and dissociation behaviour,HIV-1 RT,binds rapidly but then dissociates very slowly
same,50% cytotoxic concentration (CC50),[1],greater than 5 μg/mL
same,Solubility,[2]; 40% (v/v) acetonitrile,0.36 mg/mL and 1.1 mM
same,Solubility,[2]; 100% acetonitrile,1.7 mg/mL and 5.1 mM
same,Solubility,[2]; water,0.0014 mg/mL and 4.3 μM
same,drug loss,"[3]; all pH conditions (1.2-10), at least 10 days, room temperature",< 5%
same,drug detected compared to time zero,"[3]; all pH conditions, each time point up to 10 days",more than 95%
same,EC50,HIV-1,~1 nM and 1 nM
same,Solubility,"[4]; S1: PEG 400 0%, propylene glycol 50%, glycerin 50%",5.23 mg/mL
same,Solubility,"[4]; S2: PEG 400 12.5%, propylene glycol 37.5%, glycerin 50%",10.60 mg/mL
same,Solubility,"[4]; S3: PEG 400 12.5%, propylene glycol 50%, glycerin 37.5%",12.85 mg/mL
same,Solubility,"[4]; S4: PEG 400 25%, propylene glycol 25%, glycerin 50%",12.85 mg/mL
same,Solubility,"[4]; S5: PEG 400 25%, propylene glycol 37.5%, glycerin 37.5%",17.08 mg/mL
same,Solubility,"[4]; S6: PEG 400 25%, propylene glycol 50%, glycerin 25%",19.99 mg/mL
same,Solubility,"[4]; S7: PEG 400 37.5%, propylene glycol 12.5%, glycerin 50%",20.46 mg/mL
same,Solubility,"[4]; S8: PEG 400 37.5%, propylene glycol 25%, glycerin 37.5%",21.81 mg/mL
same,Solubility,"[4]; S9: PEG 400 37.5%, propylene glycol 37.5%, glycerin 25%",24.63 mg/mL
same,Solubility,"[4]; S10: PEG 400 37.5%, propylene glycol 50%, glycerin 12.5%",22.59 mg/mL
same,Solubility,"[4]; S11: PEG 400 50%, propylene glycol 0%, glycerin 50%",22.86 mg/mL
same,Solubility,"[4]; S12: PEG 400 50%, propylene glycol 12.5%, glycerin 37.5%",23.67 mg/mL
same,Solubility,"[4]; S13: PEG 400 50%, propylene glycol 25%, glycerin 25%",24.31 mg/mL
same,Solubility,"[4]; S14: PEG 400 50%, propylene glycol 37.5%, glycerin 12.5%",28.21 mg/mL
same,Solubility,"[4]; S15: PEG 400 50%, propylene glycol 50%, glycerin 0%",28.64 mg/mL
same,Solubility,[4]; S16: PEG 400:propylene glycol:glycerin 10:2:4 (PEG 400 62.5%),22.7 mg/mL
same,Solubility,[4]; S17: PEG 400:propylene glycol:glycerin 10:3:3 (PEG 400 62.5%),20.7 mg/mL
same,Solubility,"[4]; S18: PEG 400:propylene glycol:glycerin 10:4:2 (PEG 400 62.5%), i.e. 5:2:1 w/w/w",30.2 mg/mL
same,Solubility,[4]; S19: PEG 400:propylene glycol:glycerin 6:1:1 (PEG 400 75%),29.1 mg/mL
same,Solubility,[4]; S20: PEG 400:propylene glycol:glycerin 3:1:0 (PEG 400 75%),28.8 mg/mL
same,50% cytotoxic concentration (CC50),[5],greater than 5 μg/mL
same,log P,,~ 3
same,Log P,1:1 (v/v) octanol/water,3.72
same,Log P,1:2 (v/v) octanol/water,3.72
same,Log P,2:1 (v/v) octanol/water,3.69
same,drug loss,Oxidation stability,20%
same,stability stored in the dark,"Photolysis stability; dark, 30 °C/65% RH, at least 12 days",stable
same,decline of drug concentration,"Photolysis stability; fluorescent light source (2 × 20 watts), 12 days",4%
same,drug concentration over time,[6],remained unchanged
same,activity against K103N,[7],retaining good activity
